Assay outcomes from PubChem BioAssay.
MsrA inhibitor – bovine MsrA inhibition. purified bovine MsrA, absorbance read-out. inhibition, % at 15.5 µM. 0.75% of 360,000 active. AID 651718
MIN6 prolif – induces beta-cell replication in MIN6 cells | MIN6 cells proliferation, ATPlite luminescence, 48 h; cells starved in 0.2% serum; 100% = growth in 10% serum | proliferation, % at 10 µM | 0.29% of 330,000 active | AID 2380;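 active = compounds whose signal lies at least 3.5 SD above the mean of all wells on their plate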
MsrA act – activates bovine MsrA enzyme. purified bovine MsrA, absorbance read-out. activation, % at 10.6 µM. 0.3% of 360,000 active. AID 602163; in the data active = activation above about 7.5%
MT1-MMP act inh – MT1-MMP (human) activation inhibition | P50281 | HT1080 RFP-PRO-GFP cells, GFP/RFP ratio fluorescence, overnight; percent of plate control window, DMSO zero | GFP/RFP ratio change, % at 20 µM | 0.061% of 360,000 active;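 active = GFP/RFP ratio change of at least 30% with cell ATP level not reduced by more than half and red fluorescence within 50% of control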
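Test system: HT1080 cells expressing an RFP-PRO-GFP fluorescent reporter construct / Compound dosing: single-point 20 µM compound, 1% DMSO / Schedule: cells overnight before dosing, compound overnight, 37 °C, 5% CO2 / Evaluation: GFP/RFP fluorescence ratio / Control set: DMSO and RFP-L50D-GFP cell wells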
SKN-1 inh – C. elegans SKN-1 inhibition | C. elegans VP596 Pgst-4::GFP/RFP ratio, acrylamide-induced, 24 h | inhibition, % at 21.8 µM | 0.49% of 360,000 active | AID 624304;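 active = interference check ratio from 0.5 to 1.5 plus GFP to RFP signal ratio inhibition reaching or exceeding a fixed threshold, cut at about 30% in these data, passing the limit was not always enough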
DAGLB inhibitor – blocks human DAGLB lipase activity; Q8NCG7; HEK293T DAGLB membrane lysate, EnzChek fluorogenic substrate; inhibition, % at 5.17 µM; 0.059% of 340,000 active; in the data active = inhibition above about 34%
Target sequence (Q8NCG7 whole entry, looked up): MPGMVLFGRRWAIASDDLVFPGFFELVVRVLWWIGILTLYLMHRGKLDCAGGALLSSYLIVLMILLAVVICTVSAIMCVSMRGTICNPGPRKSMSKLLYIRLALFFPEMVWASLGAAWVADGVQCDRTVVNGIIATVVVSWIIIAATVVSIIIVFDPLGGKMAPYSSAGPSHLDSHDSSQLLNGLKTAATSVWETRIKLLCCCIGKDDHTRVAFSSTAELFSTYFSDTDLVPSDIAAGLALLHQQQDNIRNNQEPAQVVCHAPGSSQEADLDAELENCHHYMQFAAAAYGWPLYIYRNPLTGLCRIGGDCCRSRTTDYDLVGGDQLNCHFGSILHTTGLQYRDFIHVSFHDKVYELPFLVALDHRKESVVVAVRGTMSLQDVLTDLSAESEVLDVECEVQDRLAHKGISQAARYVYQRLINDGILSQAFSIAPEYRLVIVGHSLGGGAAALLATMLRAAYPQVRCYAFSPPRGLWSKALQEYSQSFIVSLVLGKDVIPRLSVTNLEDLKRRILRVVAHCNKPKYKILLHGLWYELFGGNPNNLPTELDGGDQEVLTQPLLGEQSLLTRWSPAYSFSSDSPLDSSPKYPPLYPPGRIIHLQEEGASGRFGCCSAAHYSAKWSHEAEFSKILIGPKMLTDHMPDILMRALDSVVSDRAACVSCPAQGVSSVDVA
MsrA inh confirm – confirmation of bovine MsrA inhibitors | purified bovine MsrA, absorbance read-out | 41% of 2,300 active | shares compounds with MsrA inhibitor | inhibition, % at 15.5 µM;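 note: coupled to thioredoxin reductase with NADPH and selenocystamine and DMSO as substrate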
Numbers stand for hits; - = inactive; . = not tested or not shown. In the library only some 1.8% were active in any assay of this set; here they are far more common. Cut-off read from the data, not from the text of the source, unless noted: active = inhibition above about 4.5%; inactive = the rest.

SMILES	MsrA inhibitor	MIN6 prolif	MsrA act	MT1-MMP act inh	SKN-1 inh	DAGLB inhibitor	MsrA inh confirm
Cn1ccnc1Sc1cc(NCCCO)c([N+](=O)[O-])c2nonc12	5.7	-	-	-	-	-	-
Cc1cc(C(=O)N/N=C/C=C/c2ccccc2)c(C)o1	4.7	-	-	-	-	-	-
COc1cccc(-n2nc(C#N)c(Cl)cc2=O)c1	-	-	-	-	-	-	.
CC(C(=O)NC(C)(C)C)N1C(=O)c2cccc3cccc(c23)C1=O (stereo not drawn)	4.8	-	-	-	-	-	-
COc1ccc(C(C)c2cc3c(cc2OCC(=O)O)OCO3)cc1 (stereo not drawn)	-	.	.	.	.	.	.
O=C(O)/C=C/c1cn(-c2ccccc2)nc1-c1ccc2c(c1)OCCO2	-	-	-	-	-	-	.
CCN1CCN(c2ccc(S(=O)(=O)N3CCCCC3)cc2NC(=O)c2ccc(C)o2)CC1	.	-	-	-	-	-	.
O=C(c1cnc2sccn2c1=O)N1CCc2ccccc2C1	4.8	-	-	-	-	-	-
CCCN(CC(=O)Nc1ccccc1C)C(=O)Cc1n[nH]c(=O)c2ccccc12	-	-	-	-	-	-	.
S=C1NC2(CCCCC2)Nc2ccccc21	6.4	-	-	-	-	-	7.2
O=C(Nc1ccccc1)N1c2ccccc2SC1c1ccco1 (stereo not drawn)	-	.	.	.	.	.	.
CN(N=Cc1ccccc1O)c1ccc2ccccc2n1	-	.	-	-	-	-	.
CS(=O)(=O)Nc1ccc(C(=O)NCCSCc2ccccc2)cc1	-	-	-	-	-	-	.
COCc1[nH]nc2c1C(c1ccc(F)cc1)N(c1ccc(OC)cc1)C2=O (stereo not drawn)	-	.	.	.	.	.	.
COc1ccccc1/C=N/NC(=O)CN(C1=NS(=O)(=O)c2ccccc21)c1ccccc1	6.1	-	-	-	-	-	-
O=C(C1=C(O)C(=O)N(CCN2CCOCC2)C1c1cccc([N+](=O)[O-])c1)c1cccs1 (stereo not drawn)	-	-	-	-	-	-	.
CC1Sc2ccc(C#N)cc2N(Cc2cccc(C(F)(F)F)c2)C1=O (stereo not drawn)	5.4	.	-	-	-	.	-
CC(C)C(C(=O)NC(C)(C)C)N1C(=O)c2ccccc2C1=O (stereo not drawn)	-	-	-	-	-	-	.
O=C(COC(=O)C1CCN(/C=C/C(=O)C(F)(F)F)CC1)Nc1ccccc1	4.8	-	-	-	-	-	-
Fc1ccc(CSc2ccc(-c3ccco3)nn2)cc1	-	-	-	-	-	-	.
CN(C)c1ccc(N=Nc2ccccc2C(=O)OCC(=O)N2CCCC2)cc1	-	-	-	-	-	-	.
O=C(O)c1ccc(NC2=C/C(=N/S(=O)(=O)c3ccccc3)c3ccccc3C2=O)cc1	65	-	-	-	-	-	63
CS(=O)(=O)c1ccc2nc(NC(=O)c3ccc(NS(=O)(=O)c4cccc([N+](=O)[O-])c4)cc3)sc2c1	5.3	-	-	-	-	-	5.3
CCOCCn1c(=NC(=O)CSCC(=O)Nc2cc(C)on2)sc2cc(OC)ccc21	6.3	-	-	-	-	-	-
CCn1cc(/C=C(\NC(=O)c2ccccc2F)C(=O)NCCN2CCOCC2)c2ccccc21	5.3	-	-	-	-	-	-
SMILES	MsrA inhibitor	MIN6 prolif	MsrA act	MT1-MMP act inh	SKN-1 inh	DAGLB inhibitor	MsrA inh confirm
Cc1ccc(C(=O)N/N=C/C=C/c2ccccc2)cc1	4.9	-	-	-	-	-	4.6
CC(=O)N1c2ccccc2NC2=C(C(=O)CCC2)C1c1ccco1 (stereo not drawn)	4.9	-	-	.	-	-	-
BrC(=C\c1ccccc1)/C=N/Nc1nc(N2CCOCC2)nc(N2CCOCC2)n1	5.3	-	-	-	-	-	4.8
COc1cc2nc(C3CC3)n(NC(=O)c3ccc(F)cc3)c(=O)c2cc1OC	-	-	-	-	-	-	.
Nc1nc(=S)c2ncn([C@@H]3O[C@H](CO)[C@@H](O)[C@H]3O)c2[nH]1	-	-	-	-	-	-	.
C(=N\Nc1nc(N2CCOCC2)nc(N2CCOCC2)n1)/c1cccnc1	-	-	-	-	-	-	.
O=C(c1cccc(Cl)c1)N1CCCC(c2ccc(Cl)cc2)=N1	-	-	-	-	-	-	.
COc1ccc(Nc2nc(C)cc(C)c2C#N)cc1	-	-	-	-	-	-	.
Cc1ccc(C(=O)N/N=C\c2ccc(Br)o2)o1	6.4	-	-	-	-	-	6.7
CN(C)c1ccc(/C=N/NC(=O)c2ccc3nc[nH]c3c2)cc1	4.9	-	-	-	-	-	4.9
BrC(/C=C\c1ccccc1)=N/Nc1nc(N2CCOCC2)nc(N2CCOCC2)n1	6.7	-	-	-	-	-	4.6
COC(=O)CCN(Cc1cccc(OC)c1OC)S(=O)(=O)c1ccccc1Br	-	.	.	.	.	.	.
N#C/C(=C\c1ccccc1C(F)(F)F)C(=O)Nc1ccccc1	-	-	-	-	-	-	.
COc1ccc(Cl)cc1NC(=O)CN(C)C(=O)C1CCN(C(=O)Nc2ccccc2)CC1	-	-	-	-	-	-	.
Cc1[nH]c2ccccc2c1CC(=O)Nc1ccc(N(C)c2cccnc2)c(-c2cccc(Cl)c2)c1	-	.	.	.	.	.	.
FC(F)(F)c1ccc(N=Cc2sc(N3CCOCC3)nc2-c2ccccc2)cc1	18	-	-	-	-	-	17
O=C(O)c1ccc(-n2nnnc2SCc2ccccc2Br)cc1	-	-	-	-	-	-	.
COc1ccc(/C(O)=C2/C(=O)C(=O)N(CCCN3CCOCC3)C2c2ccc(Cl)cc2)cc1 (stereo not drawn)	6.8	.	-	-	-	-	-
CCCCc1cc(=O)oc2cc(C)cc(OC(C)C(=O)NCc3ccccn3)c12 (stereo not drawn)	6.4	-	-	-	-	-	-
Oc1ccc(Br)c(CN2CCN(c3ncc(Cc4ccccc4)cn3)CC2)c1	-	.	.	-	-	.	.
CCC(=O)N1c2ccccc2NC2=C(C(=O)CCC2)C1c1cccnc1 (stereo not drawn)	4.8	-	-	-	-	-	-
CC1(C)CC(N2CCN(CCO)CC2)=CC(=S)N1	5.8	-	-	-	-	-	6.1
COCC(C)NC(C(=O)Nc1cccc(C(C)=O)c1)c1ccccc1 (stereo not drawn)	-	-	-	-	-	-	.
COCc1cc(Sc2ccc(Cl)cc2)nc(-c2ccccc2)n1	-	-	-	-	-	-	.
C#CCN(C[C@H]1[C@H](OC(=O)Nc2c(C)noc2C)[C@H](OC(=O)Nc2c(C)noc2C)CN(C(=O)OC(C)C)N1C(=O)OC(C)C)S(=O)(=O)c1ccc(C)cc1	-	.	.	.	.	.	.
O=C(N/N=C/c1cn(-c2cccs2)nc1-c1ccccc1)c1ccccc1O	5.5	-	-	-	-	-	-
O=C(N/N=C/c1cn(-c2cccs2)nc1-c1ccccc1)c1ccccc1Br	6.5	-	-	-	-	-	-
CCCc1nc(SCC(=O)O)c2sc(=S)n(-c3ccccc3)c2n1	4.7	-	-	-	-	-	4.8
